According to ChEMBL document CHEMBL3779876, “Synthesis and biological evaluation of novel 2,3-dihydrochromeno[3,4-d]imidazol-4(1H)-one derivatives as potent anticancer cell proliferation and migration agents” (Eur J Med Chem, 2016):
The source made the active and inactive calls. The rule behind the calls is not given here.

Key:
[1] = Cell cycle arrest in human SW620 cells assessed as accumulation at G0/G1 phase at 0.3125 uM after 24 hrs by propidium iodide staining based flow cytometry (reference value: 38.47%); assay type: functional; details: SW-620
[2] = Cell cycle arrest in human SW620 cells assessed as accumulation at G0/G1 phase after 24 hrs by propidium iodide staining based flow cytometry; assay type: functional; details: SW-620
[3] = Growth inhibition of human SW620 cells assessed as cell viability after 72 hrs by MTT assay; assay type: functional, cell-based; details: SW-620, 72 h
Procedure, shortened: (§1)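 Cells were grown in DMEM or RPMI with 10% FBS and 1% penicillin/streptomycin at 37 °C, 5% CO2. They were seeded at 2000–3000 cells, rested 24 h, then exposed to a range of concentrations for 72 h. MTT (5 mg/mL stock) was added for 2–4 h at 37 °C and formazan dissolved in DMSO. A570 was read and IC50 calculated; triplicate wells, three separate experiments.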

SW-620 [4] = experiment: Induction of apoptosis in human SW620 cells assessed as late apoptotic cells at 0.3125 uM after 24 hrs by Annexin V-FITC/propidium iodide staining based flow cytometry (reference value: 1.02%); assay type: functional
HCT-116 [5] = experiment: Inhibition of colony formation in human HCT116 cells at 0.3125 to 2.5 uM after 20 days by crystal violet staining based microscopic analysis; assay type: functional, cell-based
Procedure, shortened: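 HCT116 cells were plated at 500 per well, left overnight at 37 °C, then treated with fresh compound-containing medium. Colonies were washed with cold PBS, fixed in 4% paraformaldehyde and stained with 0.5% crystal violet for 15 min. Colonies over 50 cells were counted by microscope and expressed as % of control; three independent experiments.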

[6] = Cell cycle arrest in human SW620 cells assessed as accumulation at G0/G1 phase at 2.5 uM after 24 hrs by propidium iodide staining based flow cytometry (reference value: 38.47%); assay type: functional; details: SW-620
SW-620 [7] = experiment: Induction of apoptosis in human SW620 cells assessed as late apoptotic cells at 1.25 uM after 24 hrs by Annexin V-FITC/propidium iodide staining based flow cytometry (reference value: 1.02%); assay type: functional
[8] = Growth inhibition of human LO2 cells assessed as cell viability after 72 hrs by MTT assay; assay type: cell-based; details: L02, 72 h; procedure, shortened: as §1
SW-620 [9] = experiment: Induction of apoptosis in human SW620 cells assessed as late apoptotic cells at 5 uM after 24 hrs by Annexin V-FITC/propidium iodide staining based flow cytometry (reference value: 1.02%); assay type: functional
CT26 = experiment: Growth inhibition of mouse CT26 cells assessed as cell viability after 72 hrs by MTT assay; assay type: functional, cell-based; details: CT26, 72 h; procedure, shortened: as §1
A549 = experiment: Growth inhibition of human A549 cells assessed as cell viability after 72 hrs by MTT assay; assay type: functional, cell-based; details: A549, 72 h; procedure, shortened: as §1
[10] = Cell cycle arrest in human SW620 cells assessed as accumulation at G0/G1 phase at 5 uM after 24 hrs by propidium iodide staining based flow cytometry (reference value: 38.47%); assay type: functional; details: SW-620
[11] = Growth inhibition of human U87MG cells assessed as cell viability after 72 hrs by MTT assay; assay type: functional, cell-based, U-87MG ATCC; details: U-87 MG; procedure, shortened: as §1
[12] = Cell cycle arrest in human SW620 cells assessed as accumulation at G2/M phase at 2.5 uM after 24 hrs by propidium iodide staining based flow cytometry (reference value: 22.88%); assay type: functional; details: SW-620
[13] = Cell cycle arrest in human SW620 cells assessed as accumulation at S phase at 1.25 uM after 24 hrs by propidium iodide staining based flow cytometry (reference value: 38.65%); assay type: functional; details: SW-620
[14] = Cell cycle arrest in human SW620 cells assessed as accumulation at G0/G1 phase at 1.25 uM after 24 hrs by propidium iodide staining based flow cytometry (reference value: 38.47%); assay type: functional; details: SW-620
[15] = Cell cycle arrest in human SW620 cells assessed as accumulation at S phase at 2.5 uM after 24 hrs by propidium iodide staining based flow cytometry (reference value: 38.65%); assay type: functional; details: SW-620
[16] = Cell cycle arrest in human SW620 cells assessed as accumulation at G2/M phase at 0.625 uM after 24 hrs by propidium iodide staining based flow cytometry (reference value: 22.88%); assay type: functional; details: SW-620
[17] = Cell cycle arrest in human SW620 cells assessed as accumulation at G2/M phase at 5 uM after 24 hrs by propidium iodide staining based flow cytometry (reference value: 22.88%); assay type: functional; details: SW-620
SW-620 [18] = experiment: Induction of apoptosis in human SW620 cells assessed as early apoptotic cells at 0.625 uM after 24 hrs by Annexin V-FITC/propidium iodide staining based flow cytometry (reference value: 2.81%); assay type: functional
SW-620 [19] = experiment: Induction of apoptosis in human SW620 cells assessed as late apoptotic cells at 2.5 uM after 24 hrs by Annexin V-FITC/propidium iodide staining based flow cytometry (reference value: 1.02%); assay type: functional
SW-620 [20] = experiment: Induction of apoptosis in human SW620 cells assessed as early apoptotic cells at 0.3125 uM after 24 hrs by Annexin V-FITC/propidium iodide staining based flow cytometry (reference value: 2.81%); assay type: functional
HCT-116 [21] = experiment: Antitumor activity against human HCT116 cells xenografted in ip dosed Balb/c athymic nude mouse assessed as tumor growth inhibition administered once in 2 days for 24 days measured every 2 days during compound treatment; assay type: functional, organism-based
Procedure, shortened: (§2)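 Female BALB/c athymic nude mice, 7 weeks old, received 1×10^7 HCT116 cells s.c. in the right flank. After one week, at about 100 mm³ mean tumour volume, mice were randomised to three groups of 8. Groups got vehicle, 40 or 80 mg/kg i.p. once every two days for 24 days. Tumour size and body weight were measured every two days. Volume = L×W²×0.5; inhibition was taken from mean volume change versus vehicle.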

[22] = Cell cycle arrest in human SW620 cells assessed as accumulation at G2/M phase at 0.3125 uM after 24 hrs by propidium iodide staining based flow cytometry (reference value: 22.88%); assay type: functional; details: SW-620
SW-620 [23] = experiment: Induction of apoptosis in human SW620 cells assessed as late apoptotic cells at 0.625 uM after 24 hrs by Annexin V-FITC/propidium iodide staining based flow cytometry (reference value: 1.02%); assay type: functional
SW-620 [24] = experiment: Induction of apoptosis in human SW620 cells assessed as early apoptotic cells at 5 uM after 24 hrs by Annexin V-FITC/propidium iodide staining based flow cytometry (reference value: 2.81%); assay type: functional
[25] = Growth inhibition of human HCT116 cells assessed as cell viability after 72 hrs by MTT assay; assay type: functional, cell-based; details: HCT-116, 72 h; procedure, shortened: as §1
MCF7 [26] = experiment: Growth inhibition of human MCF7 cells assessed as cell viability after 72 hrs by MTT assay; assay type: functional, cell-based; details: MCF7, 72 h; procedure, shortened: as §1
[27] = Cell cycle arrest in human SW620 cells assessed as accumulation at S phase at 5 uM after 24 hrs by propidium iodide staining based flow cytometry (reference value: 38.65%); assay type: functional; details: SW-620
[28] = Antitumor activity against human HCT116 cells xenografted in Balb/c athymic nude mouse assessed as tumor growth inhibition at 80 mg/kg, ip once in 2 days for 24 days measured every 2 days during compound treatment relative to control; assay type: functional; details: HCT-116, ip, read-out: TGI; procedure, shortened: as §2
[29] = Cell cycle arrest in human SW620 cells assessed as accumulation at G0/G1 phase at 0.625 uM after 24 hrs by propidium iodide staining based flow cytometry (reference value: 38.47%); assay type: functional; details: SW-620
SW-620 [30] = experiment: Induction of apoptosis in human SW620 cells after 24 hrs by Annexin V-FITC/propidium iodide staining based flow cytometry; assay type: functional, cell-based
SW-620 [31] = experiment: Induction of apoptosis in human SW620 cells assessed as early apoptotic cells at 1.25 uM after 24 hrs by Annexin V-FITC/propidium iodide staining based flow cytometry (reference value: 2.81%); assay type: functional
[32] = Growth inhibition of human PC3 cells assessed as cell viability after 72 hrs by MTT assay; assay type: functional, cell-based; details: PC-3, 72 h; procedure, shortened: as §1
[33] = Cell cycle arrest in human SW620 cells assessed as accumulation at S phase at 0.3125 uM after 24 hrs by propidium iodide staining based flow cytometry (reference value: 38.65%); assay type: functional; details: SW-620
[34] = Cell cycle arrest in human SW620 cells assessed as accumulation at G2/M phase at 1.25 uM after 24 hrs by propidium iodide staining based flow cytometry (reference value: 22.88%); assay type: functional; details: SW-620
SW-620 [35] = experiment: Induction of apoptosis in human SW620 cells assessed as early apoptotic cells at 2.5 uM after 24 hrs by Annexin V-FITC/propidium iodide staining based flow cytometry (reference value: 2.81%); assay type: functional
[36] = Cell cycle arrest in human SW620 cells assessed as accumulation at S phase at 0.625 uM after 24 hrs by propidium iodide staining based flow cytometry (reference value: 38.65%); assay type: functional; details: SW-620
MCF7 [37] = experiment: Inhibition of cell migration in human MCF7 cells at 5 uM after 24 hrs by wound healing assay; assay type: functional, cell-based
Procedure, shortened: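 MCF-7 monolayers at 80–90% confluence were scratched with a sterile pipette tip. Fresh medium with 10% FBS and compound was added. Wounds were photographed at 0, 12 and 24 h at 37 °C.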

Mus musculus = experiment: Toxicity in Balb/c athymic nude mouse xenografted with human HCT116 cells assessed as body weight loss at 40 to 80 mg/kg, ip once in 2 days for 24 days measured every 2 days during compound treatment; assay type: organism-based, HCT-116; details: in vivo; procedure, shortened: as §2

Compound: CN1c2c(c3cc(-c4cnc5ccccc5c4)ccc3oc2=O)N(c2ccc(C(C)(C)C#N)cc2)C1(C)OC(C)(C)C (stereo not given)
- Activity [1]: 38.8%
- Activity [2]: Dose-dependent effect
- IC50 [3]: 3.55 µM
- Activity (SW-620 [4]): 8.96%
- inhibition (HCT-116 [5]): Active
- Activity [6]: 47.5%
- Activity (SW-620 [7]): 8.43%
- IC50 [8]: 37 µM
- Activity (SW-620 [9]): 11.57%
- IC50 (CT26): 3.5 µM
- IC50 (A549): 9.5 µM
- Activity [10]: 60%
- IC50 [11]: > 31 µM
- Activity [12]: 15.3%
- Activity [13]: 36.6%
- Activity [14]: 43%
- Activity [15]: 37.2%
- Activity [16]: 22.8%
- Activity [17]: 9.68%
- Activity (SW-620 [18]): 8.59%
- Activity (SW-620 [19]): 9.44%
- Activity (SW-620 [20]): 6.75%
- TGI (HCT-116 [21]): Dose-dependent effect
- Activity [22]: 26%
- Activity (SW-620 [23]): 9.09%
- Activity (SW-620 [24]): 31.33%
- IC50 [25]: 1.4 µM
- IC50 (MCF7 [26]): 1.7 µM
- Activity [27]: 30.3%
- inhibition in vivo at 80 mg/kg [28]: 53%
- Activity [29]: 40.3%
- Activity (SW-620 [30]): Dose-dependent effect
- Activity (SW-620 [31]): 16.76%
- IC50 [32]: 18 µM
- Activity [33]: 35.2%
- Activity [34]: 20.5%
- Activity (SW-620 [35]): 16.78%
- Activity [36]: 36.9%
- inhibition (MCF7 [37]): Active
- Activity (Mus musculus): Non-toxic
